Paper PMC7065888 (Science Advances, 2020)

How the values were obtained:
recombinant mouse RBP2 = type: binding; conditions: holo-RBP2 incubated with 2 molar excess of compound, room temperature, 15 min
recombinant apo-RBP2 = type: binding, mouse; conditions: MS/MS-based detection
Summary of the method: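 Purified recombinant mouse RBP2 in apo form was incubated with the test lipid. The protein was then chromatographically repurified to strip unbound ligand, and lipid still associated with the protein was detected by tandem mass spectrometry.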

mouse RBP2 = target: T1, mouse RBP2 (Mus musculus, UniProt Q08652); type: binding
T1 sequence (Q08652 1-134): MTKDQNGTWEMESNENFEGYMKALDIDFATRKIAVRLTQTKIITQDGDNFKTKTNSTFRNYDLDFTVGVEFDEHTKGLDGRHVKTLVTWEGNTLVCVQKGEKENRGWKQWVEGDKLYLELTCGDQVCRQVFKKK

RBP2 = conditions: cited from earlier work

Row | displacement of retinol from its RBP2 binding pocket (recombinant mouse RBP2) | Structure (SMILES) | further results
1 | displaced retinol | CCCCC/C=C\C/C=C\C/C=C\C/C=C\CCCC(=O)OC[C@@H](O)CO [1-AG, 1-arachidonoylglycerol] | –
2 | displaced retinol | CCCCC/C=C\C/C=C\C/C=C\C/C=C\CCCC(=O)OC(CO)CO [2-AG, 2-arachidonoylglycerol] | ligand bound to RBP2 after chromatographic repurification (recombinant apo-RBP2): remained bound to RBP2; Kd (mouse RBP2): 0.0271 ± 0.0024 µM
3 | displaced retinol | CCCCC/C=C\C/C=C\CCCCCCCC(=O)OC(CO)CO [2-LG, 2-lineoylglycerol] | –
4 | displaced retinol | CCCCCCCC/C=C\CCCCCCCC(=O)OC(CO)CO [2-OG, 2-oleoylglycerol] | Kd (mouse RBP2): 0.0654 ± 0.0044 µM
5 | little displacement | CCCCCCCCCCCCCC(=O)NCCO [MEA, N-myristoylethanolamine] | –
6 | – | CC1=C(/C=C/C(C)=C/C=C/C(C)=C/C=O)C(C)(C)CCC1 [retinaldehyde] | Kd for binding to RBP2 relative to the Kd values reported here for 2-MAG binding (RBP2): two to six times higher
7 | – | CC1=C(/C=C/C(C)=C/C=C/C(C)=C/CO)C(C)(C)CCC1 [retinol, all-trans-retinol] | Kd for binding to RBP2 relative to the Kd values reported here for 2-MAG binding (RBP2): two to six times higher

Row | Structure (SMILES) | displacement of retinol from its RBP2 binding pocket (recombinant mouse RBP2) | further results
8 | CCCCC/C=C\C/C=C\C/C=C\C/C=C\CCCC(=O)NCCO [AEA, N-arachidinoylethanolamine] | little displacement | fold less effective than MAGs in displacing bound retinol from RBP2 (mouse RBP2; fluorescence emission spectra of holo-RBP2): ~ 25 fold
9 | CCCCC/C=C\C/C=C\CCCCCCCC(=O)NCCO [LEA, N-linoleoylethanolamine] | little displacement | –
